According to PubChem BioAssay AID504349 (Southern Research Specialized Biocontainment Screening …, 2011):
The source made the active and inactive calls. No rule for the calls is given here.

Legend:
[1] = test system: E. coli EV36 K1, T7 phage lysis, OD600 3 h; experiment: OD600 growth after T7 infection, EV36 – E. coli EV36 K1, powder samples, selectivity assay for bacterial capsule biogenesis inhibitors, dose response (AID 504349)
Outline: (§1)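 Test system: E. coli EV36 K1:K-12 hybrid cells | Reagent: T7 phage infection | Timing: Compound pre-exposure 1.5 h at 37 °C shaking, 3 h post-phage | Evaluation: Phage lysis inhibition from OD600 | Medium: LB broth for the overnight bacterial culture | Replicates: Quadruplicate wells | Detection: Optical density at 600 nm, bacterial growth absorbance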

[2] = as above; conditions: E. coli EV36 K1, T7 phage lysis, OD600 3 h; at 100 µM (top of the series)
Outline: as §1

Compound | IC50 [1] [nM] | phage lysis inhibition (viability) [2]
O=C(NCc1cc([N+](=O)[O-])ccc1O)c1cccnc1Sc1ccccc1Cl | 1800 | –
O=C(O)c1cc(-c2cccc(Cl)c2)nc2cc3ccccc3cc12 | – | 101% (inactive)
CC1(C(=O)O)CCC(C(=O)Nc2ccc3ccccc3c2)C1(C)C (stereo not given) | 8500 | –
Cc1cc(C)c2c(=O)c(-c3cc(C(=O)O)c4cc5ccccc5cc4n3)coc2c1 | – | 107% (inactive)
C=CCOc1ccc(C2c3c(oc4ccccc4c3=O)C(=O)N2CCCN2CCOCC2)cc1 (stereo not given) | – | 97.4% (inactive)
O=C(NCc1cc([N+](=O)[O-])ccc1O)c1cccnc1Sc1ccccc1 | 4600 | –
O=C(Nc1ccncc1)c1ccc2ncsc2c1 | < 390 | –
COc1ccc(OC)c(-c2cc(C(=O)O)c3cc4ccccc4cc3n2)c1 | – | 99% (inactive)
CC1=NN2C(=N)/C(=C\c3ccc(SCc4ccco4)o3)C(=O)N=C2S1 | 1500 | –
Cc1ccc(C2c3c(oc4cc(C)c(C)cc4c3=O)C(=O)N2CCCN2CCOCC2)cc1 (stereo not given) | – | 91.7% (inactive)
O=C(ONc1ccc(N=NC(=O)c2ccccc2O)cc1)c1ccccc1 | < 390 | –
O=C(COc1ccc(Cl)cc1Cl)Nc1ccc(C(=O)Nc2ccccc2C(=O)O)cc1 | 2900 | –
CCOc1ccc(-c2cc(NC(=O)c3c(F)cccc3F)c(C(=O)O)s2)cc1 | < 390 | –
O=C(O)c1cc(-c2c[nH]c3ccccc23)nc2cc3ccccc3cc12 | – | 101% (inactive)
COc1ccc2nc(NC(=O)c3ccc(Br)s3)sc2c1 | < 390 | –
